Data on one compound can be found in ChEMBL document CHEMBL4725355, “Design, Synthesis, and Preclinical Evaluation of 3-Methyl-6-(5-thiophenyl)-1,3-dihydro-imidazo[4,5-b]pyridin-2-ones as Selective GluN2B Negative Allosteric Modulators for the Treatment of Mood Disorders” (J Med Chem, 2020).

Data set [1] can be described thus: Oral bioavailability in Sprague-Dawley rat at 2.5 mg/kg using 1:1 PEG-400/water formulation by LC-MS/MS analysis. It is filed as ADME, organism-based. The settings on record: in vivo. In short, it runs like this:
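Rats dosed 0.5 mg/kg i.v. and 2.5 mg/kg p.o., n=3 ± SD. Default vehicle is 20% HP-β-CD; one PK set used 1:1 PEG400/water and another 30% SBE-β-CD.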

A short description of data set [2]: Half life in dog at 0.1 mg/kg, iv by LC-MS/MS analysis. Format: ADME, organism-based, Canis lupus familiaris. The settings on record: in vivo.
A short description of data set [3]: Efflux ratio of apparent permeability across basolateral to apical side over apical to basolateral side in MDCK-MDR1 cells at 5 uM measured after 60 mins by LC-MS/MS analysis. Format: ADME, cell-based, Canis lupus familiaris. The settings on record: dog. In a few lines:
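MDCK-MDR1 cells, passages 6-30, seeded at 3.4×10^5 cells/cm² and cultured 3 days. Test compound at 5 µM final (1% DMSO) in HBSS, pH 7.4, applied to the donor side. A→B and B→A runs at 37 °C for 60 min, in duplicate, quantified by LC/MS/MS. Efflux ratio taken as B-A/A-B; monolayer integrity checked by lucifer yellow.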

Data set [4] in a line: Ratio of Cmax in Sprague-Dawley rat at 125 mg/kg, po administered via gavage after 24 hrs using HPMC formulation by LC-MS/MS analysis to EC70 for ex vivo receptor occupancy at GluN2B in po dosed Sprague-Dawley rat assessed as 3-[3H] 1-(azetidin-1-yl)-2-[6-(4-fluoro-3-methyl-phenyl)pyrrolo[3,2-b]pyridin-1-yl]-ethanone labelling. Format: ADME, organism-based.
The nature of data set [5]: Cmax in monkey at 0.5 mg/kg, po by LC-MS/MS analysis. The settings on record: rhesus monkey, in vivo. Format: ADME, organism-based, Macaca mulatta. Also on record: route oral, dose 0.5 mg/kg.
Data set [6] in a line: Protein binding in rat plasma assessed as unbound fraction at 0.5 uM after 6 hrs by equilibrium dialysis method. Format: ADME, cell-free. A general note: In equilibrium dialysis free small molecules cross a membrane that holds back macromolecules.
Data set [7] in a line: Solubility of compound in 30% sulfobutylether-beta-cyclodextrin. Format: physicochemical. In a few lines: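 Solubility of the compound assessed in dosing excipients, including 30% SBE-β-CD, 50% PEG-400 and 20% HP-β-CD. The aim was a solution usable for rat dosing; the 20% HP-β-CD formulation was checked for a 0.1 mg/mL solution to support a 0.5 mg/kg dose.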
Data set [8] in a line: Oral bioavailability in dog at 0.5 mg/kg by LC-MS/MS analysis. It is filed as ADME, organism-based, Canis lupus familiaris. The settings on record: in vivo.
Data set [9] relates to Rattus norvegicus. Briefly: Ex vivo receptor occupancy at GluN2B in po dosed Sprague-Dawley rat assessed as total plasma concentration causing 70% 3-[3H] 1-(azetidin-1-yl)-2-[6-(4-fluoro-3-methyl-phenyl)pyrrolo[3,2-b]pyridin-1-yl]-ethanone labelling measured after 60 mins by autoradiography. Format: functional, organism-based. In short, it runs like this:
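Oral dosing in rat at 8 dose levels, vehicle 20% HP-β-CD, 3 animals per group. Hippocampal GluN2B occupancy was measured ex vivo by autoradiography at 60 min post dose with the [3H] pyrrolopyridine tracer on brain slices. Labelling was expressed as percent of naïve control rats. EC70 was taken as the total (bound + unbound) plasma concentration giving 70% occupancy, with a 95% confidence interval.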

The nature of data set [10]: Cmax in mouse at 2.5 mg/kg, po by LC-MS/MS analysis. Format: ADME, organism-based. The settings on record: in vivo. Also on record: route oral, dose 2.5 mg/kg.
Data set [11] can be described thus: Cmax in Sprague-Dawley rat at 100 mg/kg, po administered via gavage after 24 hrs using nanosuspension formulation by LC-MS/MS analysis. It is filed as ADME, organism-based. The settings on record: in vivo. Set-up: route oral, dose 100 mg/kg, time 24 hrs. In short, it runs like this:
(§1)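 Single oral gavage dose to male Sprague Dawley rats, 3 per dose level. Vehicles were a standard suspension in 5% HPMC (125, 250, 500 or 1000 mg/kg) or a nanosuspension (API:polymer 4:1), with stock diluted in vehicle on the day of dosing (100, 250 or 500 mg/kg). Blood was sampled at time points from 0.5 to 24 h.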

Data set [12] can be described thus: Tmax in monkey at 0.5 mg/kg, po by LC-MS/MS analysis. Format: ADME, organism-based, Macaca mulatta. The settings on record: rhesus monkey, in vivo.
Data set [13] concerns the target T1, Aryl hydrocarbon receptor (Homo sapiens, UniProt P35869).
T1 sequence (P35869 whole entry): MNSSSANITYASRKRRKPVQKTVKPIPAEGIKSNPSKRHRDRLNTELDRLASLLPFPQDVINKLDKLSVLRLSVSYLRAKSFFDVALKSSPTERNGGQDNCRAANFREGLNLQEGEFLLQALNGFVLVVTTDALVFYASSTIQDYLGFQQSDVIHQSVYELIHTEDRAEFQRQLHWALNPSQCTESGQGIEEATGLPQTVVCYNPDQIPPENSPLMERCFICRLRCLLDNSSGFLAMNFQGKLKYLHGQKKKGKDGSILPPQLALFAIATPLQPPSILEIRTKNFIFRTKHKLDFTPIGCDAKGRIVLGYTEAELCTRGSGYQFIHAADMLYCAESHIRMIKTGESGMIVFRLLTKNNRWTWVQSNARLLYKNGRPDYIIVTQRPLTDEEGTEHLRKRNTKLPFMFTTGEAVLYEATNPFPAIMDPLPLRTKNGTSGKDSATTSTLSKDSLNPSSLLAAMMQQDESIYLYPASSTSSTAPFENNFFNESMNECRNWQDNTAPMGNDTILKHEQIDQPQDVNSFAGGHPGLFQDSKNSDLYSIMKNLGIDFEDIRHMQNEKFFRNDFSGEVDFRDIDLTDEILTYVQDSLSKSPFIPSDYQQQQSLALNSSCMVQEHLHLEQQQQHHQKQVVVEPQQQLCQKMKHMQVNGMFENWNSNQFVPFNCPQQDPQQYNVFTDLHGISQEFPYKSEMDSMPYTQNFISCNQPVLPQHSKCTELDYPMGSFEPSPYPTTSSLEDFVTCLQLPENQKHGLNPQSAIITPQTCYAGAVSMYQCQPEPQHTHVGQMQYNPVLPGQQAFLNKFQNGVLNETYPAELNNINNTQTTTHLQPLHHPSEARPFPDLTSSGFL
Briefly: Activation of human AHR expressed in human 1A2-DRE cells assessed as induction of CYP1A by luciferase reporter gene assay relative to control. Format: ADME, cell-based. In short, it runs like this:
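Luciferase reporter lines were used. DPX2 is HepG2 carrying human PXR plus a CYP3A4 promoter-luciferase construct. 1A2-DRE carries human AhR plus a CYP1A2 promoter with 3 DRE copies. Luminescence was read with ONE-Glo. Activation was expressed relative to rifampicin (PXR) or omeprazole (AhR).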
On the technique in general: A reporter such as luciferase makes a cellular process visible.

A short description of data set [14]: Half life in Sprague-Dawley rat at 2.5 mg/kg, po by LC-MS/MS analysis. Format: ADME, organism-based. The settings on record: in vivo.
Data set [15] can be described thus: Toxicity in Sprague-Dawley rat up to 500 mg/kg/day, po administered as nanosuspension measured for 14 days. The settings on record: in vivo, 336 h, time 14 day. It is filed as organism-based. In a few lines: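 Repeated daily oral dosing of a nanosuspension to rats for 14 days, with 500 mg/kg/day as the high dose. Clinical observations were recorded, and animals were moved to individual caging on Day 6.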

Data set [16] in a line: AUC (0 to 24 hrs) in Sprague-Dawley rat at 250 mg/kg, po administered via gavage after 24 hrs using HPMC formulation by LC-MS/MS analysis. Format: ADME, organism-based. Also on record: route oral, dose 250 mg/kg, time <=24. The settings on record: in vivo. In short, it runs like this: as §1
Data set [17] can be described thus: Volume of distribution at steady state in Sprague-Dawley rat at 0.5 mg/kg, iv or 2.5 mg/kg, po using 1:1 PEG-400/water formulation by LC-MS/MS analysis. It is filed as ADME, organism-based. The settings on record: in vivo. In short, it runs like this: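 Rat PK at 0.5 mg/kg i.v. and 2.5 mg/kg p.o., vehicle 1:1 PEG400/water. n=3, values given as mean ± SD.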

The structures appear in SMILES notation. Some results are limits rather than exact numbers.

One may read the half-life as the time in which the quantity being followed falls by half. For orientation: efflux ratio means a quotient of directional permeabilities that is used to spot active efflux. Usually Cmax stands for the maximum level reached in the sampled fluid or tissue. Broadly, the fraction unbound is the share of the substance not bound to proteins or other matrix. As a reminder, the solubility is the concentration that dissolves in the medium under given conditions. In general, Tmax refers to the time at which the peak concentration occurs. For orientation: AUC(0-t) means exposure summed from dosing to a finite time, without extrapolation to infinity. On to `Cn1c(=O)n(CC(=O)N2CCC2)c2cc(-c3ccc(C(F)(F)F)s3)cnc21`, for which the results for the bioavailability in [1] and in data set [8] were 132% and 43%, respectively. The half-life in [2] was 0.8 h; in [14], 2.2 h. Besides, the efflux ratio at 1 h, 5 µM in [3] is 2.1. For the same compound, the Ratio in data set [4] is listed as 6. Also, the results for the Cmax in data set [5], in data set [10] and in [11] were 0.167 µg/mL, 0.413 µg/mL and 9 µg/mL, respectively. Also, the fraction unbound at 6 h, 0.5 µM in [6] is 0.053. The same compound came in with a solubility in data set [7] of less than 1 mg/mL. The Cp in [9] was 716 ng/mL. For the same compound, in [12], the Tmax amounted to 1 h. Besides, the Activity in data set [13] is on record as less than 20%; in [15], “Non-Toxic”. This compound gave an AUC(0-t) in [16] of 19.7 µg·h/mL. In addition, in [17], the Vdss came out at 1.9 L/kg.
